Screens from PubChem.
rRNA inh HTS: reduced GFP signal of wild-type E. coli, primary screen, bacterial rRNA inhibitor project, GFP/RFP fluorescence, OD600, single point; GFP signal change (wild-type ribosome), % (concentration not given with the values); E. coli WT GFP vs humanized-ribosome RFP mutants, 24 h; active compounds read low; DMSO median 0, no signal -100; 350,000 compounds, 1.6% hits;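 active = significant combined selectivity score with lowered wild-type GFP, culture density cut under 30%, mutant RFP and density less affected; inactive = any of these conditions unmet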
F508del corr: F508del CFTR correction, initial screen, CFBE line, single point. 350,000 compounds, 0.36% hits. activity (quench increase), % at 7.58 µM. CFBE cells, YFP halide quenching; stimulated with forskolin plus potentiator P3; % fluorescence drop versus neutral controls;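 active = mean added fluorescence quench of at least 8% versus neutral control, with both replicates also reaching 8%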;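 note: cells transiently co-express mutant CFTR-F508del with the halide-sensitive YFP; corrector assay measuring rescue of mutant channel to the surface after 24 h compound exposure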
GSIS activator: GLuc luminescence reporter in INS-1E cells, primary screen for activators of glucose-dependent secretion of insulin | INS-1E GLuc reporter insulin secretion, 2-3 h | activation, % at 16.6 µM | 370,000 compounds, 0.61% hits | AID 743287, 2014;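 active = lowest replicate activation of at least 40%, so every replicate reaches that level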
Cneo AK release: Cryptococcus neoformans cell lysis inducers, primary screen, AK release luminescence, single concentration; lysis activity, % at 15 µM; C. neoformans lysis, adenylate kinase release luminescence, 4 h; normalised: neutral wells 0, clomiphene wells 100; 360,000 compounds, 0.2% hits;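 active = mean lysis activity across replicates of at least 80%, whatever share of replicates individually reach that level; inactive = mean lysis activity below 80%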
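Assay system: Cryptococcus neoformans yeast cells / Dosing: single-point compound dose / Timing: 4 h at 37 °C static, read 1 h later / Measured by: luminescence of released adenylate kinase using an AK detection reagent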
HIV Env fusion: inhibitors of HIV-1 Env-driven cell-cell fusion, primary screen, HeLa-JRFL effector, CEM21 target cells, luciferase | inhibition, % at 12.3 µM | 360,000 compounds, 1.1% hits | AID 651610, 2012;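 active = mean replicate inhibition score of at least 50 and every replicate individually at or above 50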
miR122 inh: miR-122 Renilla sensor signal increase in Huh7, primary screen, miR-122 inhibitor project, cell-based, single point, plate reader; Huh7 miR-122 Renilla luciferase sensor, 48 h; neutral wells = 0, positive control = 100; activation (reporter increase), % at 12.5 µM; 340,000 compounds, 0.3% hits; AID 602342, 2012;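 active = mean replicate activation score at least 90 and every replicate individually at or above 90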;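 note: higher luciferase means less miR-122 activity so hits act as miR-122 inhibitors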
Hits are given with their value; n = inactive; u = inconclusive; x = not tested or not shown; [ ] = remark or other dose. Sampled rows, rich in hits. Any-hit rate of the full collection: about 3.1%.

SMILES | rRNA inh HTS | F508del corr | GSIS activator | Cneo AK release | HIV Env fusion | miR122 inh
CO[C@@H]1CN(C)C(=O)c2cc(NC(=O)C3CC3)ccc2OC[C@@H](C)N(S(=O)(=O)c2ccc(Cl)cc2)C[C@H]1C | x | n | x | n | x | n
C[C@H](NC(=O)C[C@@H]1CC[C@H](NC(=O)C2CCC2)[C@H](CO)O1)c1ccccc1 | n | n | n | n | n | x
Cc1cc(C)cc(-n2ncc3c2CCCC3NC(=O)CN2CCCC2=O)c1 (stereo not given) | n | n | n | n | n | n
CN1C(=O)c2cc(NC(=O)Cc3cccs3)ccc2OC[C@@H]2O[C@@H](CC(=O)O)CC[C@H]21 | n | n | n | n | n | n
Clc1nc(Cl)c2ncn(-c3ccccc3)c2n1 | -17 | n | n | n | n | n
COc1ccc(CCNC(=O)CCCc2ccccc2)cc1OC | n | n | 55 | n | n | n
C[C@H]1CN([C@@H](C)CO)C(=O)c2cc(NS(=O)(=O)c3cn(C)cn3)ccc2O[C@@H]1CN(C)S(=O)(=O)c1cccs1 | n | n | n | n | x | n
Cc1ccc(-c2cc(-c3n[nH]c(=S)o3)c3ccccc3n2)cc1 | -18 | n | x | x | n | x
CN1CCN(C(=O)CCN2C(=O)/C(=C\c3ccc(F)cc3)SC2=S)CC1 | n | n | x | n | n | n
CCCCSc1nc2[nH]ncc2c(=O)[nH]1 | n | x | 69 | n | n | n
CNC(=O)C[C@H]1CC[C@H]2[C@@H](COc3ccc(NC(=O)Nc4ccc(F)c(F)c4)cc3C(=O)N2C)O1 | n | n | n | n | n | n
O=C(c1ccncc1)N1CC(=O)N2[C@H](CO)[C@@H](c3ccc(C#CCC4CCCC4)cc3)[C@@H]2C1 | n | x | n | x | x | x
COc1ccc2nc(NC(=O)C3CCN(S(=O)(=O)c4cccc5nsnc45)CC3)sc2c1 | x | x | x | n | 80.5 | n
CO[C@H]1CN(C)C(=O)c2ccc(NS(=O)(=O)c3ccc(C)cc3)cc2OC[C@H](C)N(C(=O)NC(C)C)C[C@H]1C | n | n | n | x | x | n
COc1ccc(/C=C2\SC(=S)N(CCCC(=O)NNC(=O)c3ccccc3O)C2=O)cc1 | n | n | n | x | 58.6 | n
COc1ccccc1CNC(=O)Cn1cnnn1 | n | 12 | x | n | n | n
COC(=O)C1=C(C)N(Cc2ccc(Cl)cc2)C(=S)NC1c1ccc(Br)cc1 (stereo not given) | n | n | n | x | 56 | x
Cc1nc(Nc2nc(CSc3nc4ccccc4[nH]3)cc(=O)[nH]2)nc2ccccc12 | x | x | n | n | 161 | u
CC1CCN(S(=O)(=O)c2ccc(NC(=O)N3c4ccccc4Sc4ccccc43)cc2)CC1 | x | x | x | n | n | n
C/C=C/c1ccccc1[C@@H]1[C@@H](C#N)N(C(=O)c2cccnc2)[C@@H]1CO | n | n | n | x | n | x
CO[C@@H]1CN(C)C(=O)c2ccc(NS(=O)(=O)c3cccc(F)c3)cc2OC[C@@H](C)N(C(=O)Cc2cccnc2)C[C@@H]1C | n | n | n | n | x | x
C[C@H](CO)N1C[C@H](C)[C@@H](CN(C)C(=O)Nc2ccc(F)cc2)OCCCC[C@H](C)Oc2ccc(NC(=O)CCC(F)(F)F)cc2C1=O | n | n | n | n | n | n
C[C@H](CO)N1C[C@H](C)[C@H](CN(C)S(=O)(=O)c2ccc(F)cc2)Oc2ccc(NC(=O)Nc3ccccc3)cc2CC1=O | n | n | n | n | 55[16.7 µM] | n
CCNC(=S)NNC(=O)CC(C)C | n | 9.5 | n | x | n | x
CCNc1ccc(C(=O)N/N=C/c2c(C)nn(-c3ccccc3)c2N2CCCC2)cc1[N+](=O)[O-] | n | x | 46 | x | n | x
SMILES | rRNA inh HTS | F508del corr | GSIS activator | Cneo AK release | HIV Env fusion | miR122 inh
C[C@H]1CN([C@@H](C)CO)C(=O)c2cc(NC(=O)CCCN(C)C)ccc2O[C@H]1CN(C)S(=O)(=O)c1ccccc1 | n | n | n | n | n | n
CC=Cc1ccc2n(c1=O)C[C@H]1[C@H](CO)[C@@H](C(=O)NCCCN3CCOCC3)N(C)[C@@H]21 (mixture of isomers) | n | n | n | n | x | n
O=C(CC1CC1)Nc1ccc2c(c1)[C@H]1C[C@@H](CC(=O)N3CCc4ccccc4C3)O[C@@H](CO)[C@H]1O2 | n | n | n | n | x | n
CO[C@H]1CN(C)C(=O)c2ccc(NC(C)=O)cc2OC[C@@H](C)N(Cc2ccncc2)C[C@H]1C | n | n | n | x | x | n
CCOC(=O)c1cn(-c2ccccc2)nc1-c1ccncc1 | n | x | 40 | n | n | n
O=C(c1cccs1)N(Cc1ccc(Cl)cc1)C1CCS(=O)(=O)C1 (stereo not given) | n | n | 48 | n | n | n
